According to ChEMBL document CHEMBL4028917, “(+)-Methyl (1R,2S)-2-{[4-(4-Chlorophenyl)-4-hydroxypiperidin-1-yl]methyl}-1-phenylcyclopropanecarboxylate [(+)-MR200] Derivatives as Potent and Selective Sigma Receptor Ligands: Stereochemistry and Pharmacological Properties” (J Med Chem, 2018):
In brackets after ≈: the same amount, converted by molar mass. Activity calls are given as the source filed them. No cut-off for these calls is given here.

What was measured:
[1] = biological target: D(1A) dopamine receptor (Rattus norvegicus, UniProt P18901); experiment: Binding affinity to dopamine D1 receptor in rat striatum by liquid scintillation counting method
[2] = biological target: D(2) dopamine receptor (Rattus norvegicus, UniProt P61169); experiment: Displacement of [3H]-spiperone from dopamine D2 receptor in rat strriatum after 15 mins by liquid scintillation counting method
[3] = species on record: Cavia porcellus; experiment: Selectivity index, ratio of Ki for sigma2 receptor in guinea pig brain membrane […]; format: cell membranes
[4] = biological target: Sigma non-opioid intracellular receptor 1 (Cavia porcellus, UniProt Q60492); experiment: Displacement of [3H]-(+)-pentazocine from sigma1 receptor in guinea pig brain membrane after 150 mins by liquid scintillation counting method; format: cell membranes
[5] = Displacement of [3H]-(+)-DTG from sigma2 receptor in guinea pig brain membrane after 120 mins by liquid scintillation counting method; format: cell membranes, Cavia porcellus
[6] = test system: Mus musculus; experiment: Antinociceptive activity in CD1 mouse model of mechanical nociception assessed as increase in morphine-induced struggle response latency at 32 mg/kg, sc administered 30 mins before behavioral evaluation co-treated with 32 mg/kg, sc prototypical sigma1 receptor agonist PRE-084 administered 5 min before injection of morphine by paw pressure test; format: functional, organism-based
Outline: (§1)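 Female CD1 mice (25–30 g) in the paw pressure test. A 450 g blunt cone was pressed on the dorsal hindpaw until a struggle response, and latency (s) was recorded. Each hindpaw was tested twice, alternately, 1 min apart. Morphine (4 mg/kg) or HPMC vehicle was given s.c. 30 min before testing. Test drugs were given s.c. in HPMC 5 min before morphine. Mean ± SEM, 6–8 animals; one-way ANOVA with Bonferroni.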

[7] = test system: Mus musculus; experiment: Antinociceptive activity in CD1 mouse model of mechanical nociception assessed as effect on struggle response latency at 16 to 32 mg/kg, sc administered 30 mins before behavioral evaluation by paw pressure test; format: functional, organism-based; outline: as §1
[8] = test system: Mus musculus; experiment: Antinociceptive activity in CD1 mouse model of mechanical nociception assessed as effect on struggle response latency at 8 mg/kg, sc administered 30 mins before behavioral evaluation by paw pressure test; format: functional, organism-based; outline: as §1
[9] = test system: Plasma; experiment: Enzymatic stability of the compound in mouse plasma assessed observed rate constant; format: ADME, cell-free
Outline: (§2)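 Hydrolysis was followed at 37 °C in rat, mouse or human plasma. Half-life (h) and observed rate constant (h⁻¹) were derived; means ± SD of three experiments.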

[10] = Aqueous solubility of the compound; format: physicochemical
Outline: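 Water solubility (mg/mL) was measured experimentally; mean ± SD of three experiments.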

[11] = test system: Plasma; experiment: Enzymatic stability of the compound in rat plasma assessed observed rate constant; format: ADME, cell-free; outline: as §2
[12] = Chemical stability at pH 7.4 assessed as observed rate constant; format: physicochemical; conditions: buffer
Outline: (§3)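 Chemical stability was tested in vitro at 37 °C in aqueous buffer at pH 1.3 (non-enzymatic simulated gastric fluid) or pH 7.4. Half-life and k_obs were reported; means ± SD of three experiments.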

[13] = Chemical stability of the compound at pH 1.3 assessed as half life; format: physicochemical; conditions: buffer; outline: as §3
[14] = Enzymatic stability of the compound in human plasma assessed as half life; format: ADME, cell-free; outline: as §2
[15] = Chemical stability at pH 1.3 assessed as observed rate constant; format: physicochemical; conditions: buffer; outline: as §3
[16] = Enzymatic stability of the compound in mouse plasma assessed as half life; format: ADME, cell-free; outline: as §2
[17] = biological target: T1, 5-hydroxytryptamine receptor 3A (Rattus norvegicus) (UniProt P35563); experiment: Binding affinity to 5-HT3 receptor in rat cortex by liquid scintillation counting method
T1 sequence (whole entry): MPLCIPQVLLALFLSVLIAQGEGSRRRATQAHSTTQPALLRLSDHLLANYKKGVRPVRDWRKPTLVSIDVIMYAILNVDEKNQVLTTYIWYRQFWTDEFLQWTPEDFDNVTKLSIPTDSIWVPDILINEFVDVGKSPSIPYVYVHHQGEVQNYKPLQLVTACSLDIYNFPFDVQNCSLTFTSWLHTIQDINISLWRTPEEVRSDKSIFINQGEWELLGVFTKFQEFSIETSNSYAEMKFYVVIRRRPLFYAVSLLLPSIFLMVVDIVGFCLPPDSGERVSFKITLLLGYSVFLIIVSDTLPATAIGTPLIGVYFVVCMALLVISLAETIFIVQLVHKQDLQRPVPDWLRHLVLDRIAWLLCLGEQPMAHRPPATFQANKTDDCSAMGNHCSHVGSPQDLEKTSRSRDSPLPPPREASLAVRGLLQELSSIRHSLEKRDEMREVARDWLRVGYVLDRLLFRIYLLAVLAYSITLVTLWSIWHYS

[18] = biological target: 5-hydroxytryptamine receptor 2A (Rattus norvegicus) (UniProt P14842); experiment: Binding affinity to 5-HT2A receptor in rat cortex by liquid scintillation counting method
[19] = biological target: D(3) dopamine receptor (Rattus norvegicus) (UniProt P19020); experiment: Binding affinity to dopamine D3 receptor in rat olfactory tubercle by liquid scintillation counting method
[20] = test system: Mus musculus; experiment: Antinociceptive activity in CD1 mouse model of mechanical nociception assessed as increase in morphine-induced struggle response latency at 16 to 32 mg/kg, sc administered 30 mins before behavioral evaluation by paw pressure test; format: functional, organism-based; outline: as §1
[21] = Enzymatic stability of the compound in rat plasma assessed as half life; format: ADME, cell-free; outline: as §2
[22] = species on record: Homo sapiens; experiment: Binding affinity to dopamine D4.2 receptor (unknown origin) by liquid scintillation counting method
[23] = test system: Plasma; experiment: Enzymatic stability of the compound in human plasma assessed observed rate constant; format: ADME, cell-free; outline: as §2
[24] = biological target: Adrenergic receptor alpha-1 (Rattus norvegicus) (UniProt P15823+P23944+P43140); experiment: Binding affinity to adrenergic alpha1 receptor in rat cortex by liquid scintillation counting method
[25] = test system: Mus musculus; experiment: Reversal of 8 mg/kg, sc BD-1063-induced potentiation of morphine-induced antinociceptive activity in CD1 mouse model of mechanical nociception by measuring struggle response latency at 32 mg/kg, sc administered 30 mins before behavioral evaluation by paw pressure test; format: functional, organism-based; outline: as §1
[26] = Chemical stability of the compound at pH 7.4 assessed as half life; format: physicochemical; conditions: buffer; outline: as §3
[27] = test system: Mus musculus; experiment: Antinociceptive activity in CD1 mouse model of mechanical nociception assessed as increase in morphine-induced struggle response latency at 12 to 16 mg/kg, sc administered 30 mins before behavioral evaluation by paw pressure test; format: functional, organism-based; outline: as §1
[28] = test system: Mus musculus; experiment: Antinociceptive activity in CD1 mouse model of mechanical nociception assessed as effect on struggle response latency at 32 mg/kg, sc administered 30 mins before behavioral evaluation by paw pressure test; format: functional, organism-based; outline: as §1
[29] = test system: Mus musculus; experiment: Antinociceptive activity in sc dosed CD1 mouse model of mechanical nociception assessed as increase in morphine-induced struggle response latency administered 30 mins before behavioral evaluation by paw pressure test; format: functional, organism-based; outline: as §1
[30] = test system: Mus musculus; experiment: Antinociceptive activity in CD1 mouse model of mechanical nociception assessed as effect on struggle response latency at 4 mg/kg, sc administered 30 mins before behavioral evaluation by paw pressure test; format: functional, organism-based
Outline: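 Female CD1 mice (25–30 g). Paw pressure test: a blunt cone applied 450 g to the dorsal hindpaw until a struggle response; latency (s) recorded. Each hindpaw was tested twice, alternately, at 1 min intervals. Morphine or HPMC vehicle was given s.c. 30 min before testing. Values are the mean ± SEM of both hindpaws from 6–8 animals; one-way ANOVA with Bonferroni test.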

Sequence of Sigma non-opioid intracellular receptor 1 (Q60492 whole entry): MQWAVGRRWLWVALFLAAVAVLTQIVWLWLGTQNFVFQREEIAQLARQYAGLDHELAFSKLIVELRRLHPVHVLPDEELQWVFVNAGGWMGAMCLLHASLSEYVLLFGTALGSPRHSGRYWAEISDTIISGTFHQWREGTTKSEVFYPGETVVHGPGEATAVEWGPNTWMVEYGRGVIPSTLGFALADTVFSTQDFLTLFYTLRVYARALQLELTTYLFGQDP
Sequence of D(2) dopamine receptor (P61169 whole entry): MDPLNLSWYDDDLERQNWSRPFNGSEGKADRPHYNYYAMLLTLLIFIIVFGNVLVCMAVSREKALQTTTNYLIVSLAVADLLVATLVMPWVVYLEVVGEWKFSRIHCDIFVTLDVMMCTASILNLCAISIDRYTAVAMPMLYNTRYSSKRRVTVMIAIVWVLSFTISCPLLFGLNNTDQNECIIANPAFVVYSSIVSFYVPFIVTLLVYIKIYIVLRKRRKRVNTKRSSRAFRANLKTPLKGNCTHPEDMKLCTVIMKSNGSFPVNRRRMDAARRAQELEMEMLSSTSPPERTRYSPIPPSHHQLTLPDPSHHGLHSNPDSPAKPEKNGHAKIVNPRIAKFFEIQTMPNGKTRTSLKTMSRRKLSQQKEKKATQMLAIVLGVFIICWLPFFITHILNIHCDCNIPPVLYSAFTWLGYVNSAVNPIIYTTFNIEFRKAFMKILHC
Sequence of D(1A) dopamine receptor (P18901 whole entry): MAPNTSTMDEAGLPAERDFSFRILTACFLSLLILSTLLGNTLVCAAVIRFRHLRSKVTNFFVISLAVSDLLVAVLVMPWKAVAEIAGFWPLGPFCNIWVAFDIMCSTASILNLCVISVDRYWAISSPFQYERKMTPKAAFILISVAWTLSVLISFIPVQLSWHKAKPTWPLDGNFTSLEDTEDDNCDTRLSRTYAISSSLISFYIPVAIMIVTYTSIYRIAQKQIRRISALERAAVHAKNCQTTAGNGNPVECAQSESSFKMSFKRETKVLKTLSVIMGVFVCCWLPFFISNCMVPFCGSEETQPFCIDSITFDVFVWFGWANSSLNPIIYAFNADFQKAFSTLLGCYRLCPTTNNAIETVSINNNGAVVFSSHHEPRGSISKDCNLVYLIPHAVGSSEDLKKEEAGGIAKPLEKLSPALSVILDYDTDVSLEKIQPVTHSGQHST
Sequence of D(3) dopamine receptor (Rattus norvegicus) (P19020 whole entry): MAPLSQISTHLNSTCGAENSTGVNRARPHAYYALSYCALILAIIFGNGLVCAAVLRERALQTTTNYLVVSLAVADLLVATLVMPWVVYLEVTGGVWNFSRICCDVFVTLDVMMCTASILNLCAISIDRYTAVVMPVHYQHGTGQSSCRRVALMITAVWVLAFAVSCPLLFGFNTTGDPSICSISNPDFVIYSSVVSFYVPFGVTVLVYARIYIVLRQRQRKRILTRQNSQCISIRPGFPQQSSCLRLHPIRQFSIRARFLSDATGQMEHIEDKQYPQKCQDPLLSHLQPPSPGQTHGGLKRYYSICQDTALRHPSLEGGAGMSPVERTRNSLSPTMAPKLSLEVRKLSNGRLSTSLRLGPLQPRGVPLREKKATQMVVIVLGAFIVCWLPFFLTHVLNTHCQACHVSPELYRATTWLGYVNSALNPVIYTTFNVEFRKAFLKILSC
Sequence of 5-hydroxytryptamine receptor 2A (Rattus norvegicus) (P14842 whole entry): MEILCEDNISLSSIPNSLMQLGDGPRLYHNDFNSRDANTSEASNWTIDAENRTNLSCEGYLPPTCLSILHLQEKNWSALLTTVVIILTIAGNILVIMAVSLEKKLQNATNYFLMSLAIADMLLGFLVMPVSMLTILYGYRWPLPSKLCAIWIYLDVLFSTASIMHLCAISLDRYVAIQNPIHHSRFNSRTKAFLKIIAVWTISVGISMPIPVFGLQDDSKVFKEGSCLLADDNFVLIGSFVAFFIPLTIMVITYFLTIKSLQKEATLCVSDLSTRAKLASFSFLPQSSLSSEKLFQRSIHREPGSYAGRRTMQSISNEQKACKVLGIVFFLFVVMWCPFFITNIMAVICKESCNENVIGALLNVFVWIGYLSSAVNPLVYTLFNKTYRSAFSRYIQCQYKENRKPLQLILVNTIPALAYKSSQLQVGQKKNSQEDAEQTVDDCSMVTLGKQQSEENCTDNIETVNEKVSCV

Row | Compound | Ratio Ki [3] | Ki [4] [nM] | Ki [5] [nM] | other results
1 | COC(=O)[C@]1(c2ccccc2)C[C@H]1CN1CCC(O)(c2ccc(Cl)cc2)CC1 | 3.6 | 11 | 40 | Ki [1]: > 10000 nM; Ki [2]: 5620 nM
2 | CCCN1CCC=C(c2cc(-c3ccc(C)cc3)no2)C1 |  | 4.3 |  | 
3 | CCOC(=O)[C@@]1(c2ccccc2)C[C@H]1CN1CCC(O)(c2ccc(Cl)cc2)CC1 | 20.4 | 45 | 918 | 
4 | CCOC(=O)[C@]1(c2ccccc2)C[C@@H]1CN1CCC(O)(c2ccc(Cl)cc2)CC1 | 42.2 | 1.35 | 57 | 
5 | CC(C)OC(=O)[C@]1(c2ccccc2)C[C@@H]1CN1CCC(O)(c2ccc(Cl)cc2)CC1 | 10.5 | 20 | 209 | Activity [6]: inactive; Activity [7]: inactive
6 | CN1CCN(CCc2ccc(Cl)c(Cl)c2)CC1 |  |  |  | Activity [8]: Active
7 | CC(C)OC(=O)[C@@]1(c2ccccc2)C[C@@H]1CN1CCC(O)(c2ccc(Cl)cc2)CC1 | > 250 | 7 | 1840 | K [9]: 0.51 h⁻¹; solubility [10]: 3100 µg/mL (≈ 7.24 mM); K [11]: 3.26 h⁻¹; K [12]: 0.009 h⁻¹; half-life [13]: 83.6 h; half-life [14]: 65.2 h; K [15]: 0.009 h⁻¹; half-life [16]: 1.14 h; Activity [17]: inactive; Activity [18]: inactive; Activity [19]: inactive; Activity [20]: inactive; half-life [21]: 0.38 h; Activity [22]: inactive; K [23]: 0.01 h⁻¹; Activity [24]: inactive; Activity [25]: Active; half-life [26]: 91 h
8 | CC(C)OC(=O)[C@@]1(c2ccccc2)C[C@H]1CN1CCC(O)(c2ccc(Cl)cc2)CC1 | 24.4 | 67 | 1640 | Activity [20]: Active; Activity [6]: inactive; Activity [7]: inactive; Activity [27]: Active
9 | CCCOC(=O)[C@]1(c2ccccc2)C[C@H]1CN1CCC(O)(c2ccc(Cl)cc2)CC1 | 6.1 | 12 | 73 | 
10 | CCCOC(=O)[C@]1(c2ccccc2)C[C@@H]1CN1CCC(O)(c2ccc(Cl)cc2)CC1 | 10.4 | 14 | 146 | 
11 | O=C(O)[C@@]1(c2ccccc2)C[C@@H]1CN1CCC(O)(c2ccc(Cl)cc2)CC1 | 1.5 | 445 | 650 | 
12 | COC(=O)C1(c2ccccc2)CC1CN1CCC(O)(c2ccc(Cl)cc2)CC1 (single isomer, unassigned; (-)) |  | 5.6 | 23.4 | Ki [1]: > 10000 nM; Ki [2]: 378 nM
13 | CC(C)OC(=O)[C@]1(c2ccccc2)C[C@H]1CN1CCC(O)(c2ccc(Cl)cc2)CC1 | 5 | 43 | 214 | Activity [20]: Active; Activity [6]: inactive; Activity [28]: inactive; Activity [29]: Dose-dependent effect
14 | CCCOC(=O)[C@@]1(c2ccccc2)C[C@H]1CN1CCC(O)(c2ccc(Cl)cc2)CC1 | 8.8 | 33 | 290 | 
15 | CN1CC[C@]23c4c5ccc(O)c4O[C@H]2[C@@H](O)C=C[C@H]3[C@H]1C5 |  |  |  | Activity [30]: inactive
16 | COC(=O)C1(c2ccccc2)CC1CN1CCC(O)(c2ccc(Cl)cc2)CC1 (single isomer, unassigned; (+)) [listing 1 of 2 here] | 14.5 |  |  | 
17 | COC(=O)C1(c2ccccc2)CC1CN1CCC(O)(c2ccc(Cl)cc2)CC1 (single isomer, unassigned; (+)) [listing 2 of 2 here] |  | 1.51 | 21.9 | Ki [1]: > 10000 nM; Ki [2]: 3230 nM
18 | CCOC(=O)[C@@]1(c2ccccc2)C[C@@H]1CN1CCC(O)(c2ccc(Cl)cc2)CC1 | 25 | 52 | 1300 | 
19 | COC(=O)[C@@]1(c2ccccc2)C[C@@H]1CN1CCC(O)(c2ccc(Cl)cc2)CC1 | 1.1 | 129 | 142 | Ki [1]: > 10000 nM; Ki [2]: 4970 nM
20 | O=C(CCCN1CCC(O)(c2ccc(Cl)cc2)CC1)c1ccc(F)cc1 [HALOPERIDOL] |  |  | 16 | 
21 | CCOC(=O)[C@]1(c2ccccc2)C[C@H]1CN1CCC(O)(c2ccc(Cl)cc2)CC1 | 2.4 | 45 | 107 | 
22 | CCCOC(=O)[C@@]1(c2ccccc2)C[C@@H]1CN1CCC(O)(c2ccc(Cl)cc2)CC1 | 13.2 | 13 | 171 | 
23 | COC(=O)C1(c2ccccc2)CC1CN1CCC(O)(c2ccc(Cl)cc2)CC1 (racemic) |  | 14.6 | 61.1 | Ki [1]: > 10000 nM; Ki [2]: 5200 nM
